Laboratory results reported in publication PMC12243159 (RSC Medicinal Chemistry, 2025).
“Also recorded” adds a separate entry of the source. Where two headings read alike, the source gives them in different places.

Tests used:
[1] = system: pancreatic epithelioid carcinoma PANC-1; test: cell proliferation, CCK-8 assay, PANC-1; type: cell-based; details: PANC-1 cells, 72 hours, hypoxic conditions
[2] = system: non-small cell lung carcinoma A549; test: cell proliferation, CCK-8 assay, A549; type: cell-based; details: A549 cells, 72 hours, hypoxic conditions
hCA II [3] = target: T1, hCA II (Homo sapiens, UniProt P00918); details: read-out: KI hCA II; stopped-flow hydration assay; values marked *; cited from earlier work
hCA VI = hCA VI (Homo sapiens, UniProt P23280); test: stopped-flow CO2 hydration assay, hCA VI; type: biochemical
MDA-MB-231 cells = test: cell proliferation assay, cell counting by flow cytometry; type: cell-based, human; details: MDA-MB-231, 72 hours, hypoxic conditions
Outline: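 MDA-MB-231 cells were grown in DMEM with 10% FBS, 1% penicillin/streptomycin and 1% glutamine, kept at low passage, and held under hypoxia (1% O₂, 5% CO₂). Cells were seeded at 10.000 per well and treated in 1% FBS with increasing compound concentrations for 72 h at 37 °C. They were then detached with trypsin/2 mM EDTA and counted by flow cytometry. Counts are given as % of untreated control (mean ± SEM) with IC₅₀.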

hCA II [4] = target: T1, hCA II; test: stopped-flow CO2 hydration assay, hCA II; type: biochemical
Outline: (§1)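 Recombinant in-house enzyme, preincubated 15 min at room temperature with inhibitor. Inhibitor stock was 0.1 mM in water, diluted down to 0.01 nM. CO₂ (1.7–17 mM) hydration was followed by stopped-flow with 0.2 mM phenol red at 557 nm, in 20 mM HEPES pH 7.5 with 20 mM Na₂SO₄, over 10–100 s. Initial rates came from six traces and were corrected for the uncatalysed rate. Ki was obtained by non-linear least squares, mean of ≥3 measurements.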

hCA XII = hCA XII (Homo sapiens, UniProt O43570); test: stopped-flow CO2 hydration assay, hCA XII; type: biochemical; details: for SI I/XII: ratio of KI hCA I to KI hCA XII
hCA IX = hCA IX (Homo sapiens, UniProt Q16790); test: stopped-flow CO2 hydration assay, hCA IX; type: biochemical; details: for SI I/IX: ratio of KI hCA I to KI hCA IX; for SI II/IX: ratio of KI hCA II to KI hCA IX
hCA I = hCA I (Homo sapiens, UniProt P00915); test: stopped-flow CO2 hydration assay, hCA I; type: biochemical
Outline: as §1

Chain of hCA XII (O43570 25-354): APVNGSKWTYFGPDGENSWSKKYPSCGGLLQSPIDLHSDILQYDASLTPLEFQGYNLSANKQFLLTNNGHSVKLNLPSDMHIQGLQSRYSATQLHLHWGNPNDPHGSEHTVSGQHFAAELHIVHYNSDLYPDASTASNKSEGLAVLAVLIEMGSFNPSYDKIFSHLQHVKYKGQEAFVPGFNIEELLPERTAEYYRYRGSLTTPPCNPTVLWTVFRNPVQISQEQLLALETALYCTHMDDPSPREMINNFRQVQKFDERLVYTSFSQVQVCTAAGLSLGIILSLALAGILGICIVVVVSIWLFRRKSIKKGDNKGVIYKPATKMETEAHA
Chain of hCA I (P00915 whole entry): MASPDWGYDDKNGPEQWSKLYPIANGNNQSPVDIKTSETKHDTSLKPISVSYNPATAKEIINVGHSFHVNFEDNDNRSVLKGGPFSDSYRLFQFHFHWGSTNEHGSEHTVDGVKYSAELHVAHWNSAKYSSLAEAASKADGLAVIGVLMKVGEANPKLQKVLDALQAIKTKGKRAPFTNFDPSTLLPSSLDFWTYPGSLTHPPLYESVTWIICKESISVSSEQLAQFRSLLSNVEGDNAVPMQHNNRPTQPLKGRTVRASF
Chain of hCA VI (P23280 18-308): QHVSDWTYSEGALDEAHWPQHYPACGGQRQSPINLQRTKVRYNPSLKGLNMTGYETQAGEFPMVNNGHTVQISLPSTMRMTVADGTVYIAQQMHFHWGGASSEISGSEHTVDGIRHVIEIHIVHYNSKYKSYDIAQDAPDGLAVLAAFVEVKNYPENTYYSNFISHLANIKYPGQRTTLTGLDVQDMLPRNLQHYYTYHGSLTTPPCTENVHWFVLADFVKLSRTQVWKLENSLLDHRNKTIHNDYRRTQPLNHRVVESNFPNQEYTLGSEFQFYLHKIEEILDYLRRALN

SMILES	antiproliferative effect [1]	antiproliferative effect [2]	Ki (hCA II [3]) [nM]	Ki (hCA VI) [nM]	anti-proliferative effect (MDA-MB-231 cells)	Ki (hCA II [4]) [nM]	SI I/XII (hCA XII)	Ki (hCA IX) [nM]	SI I/IX (hCA IX)	SI II/IX (hCA IX)	Ki (hCA I) [nM]	Ki (hCA XII; KI hCA XII, stopped-flow hydration assay) [nM]	SI II/XII (hCA XII; ratio of KI hCA II to KI hCA XII)
NS(=O)(=O)c1ccc(NC(=O)Nc2ccc(F)cc2)cc1 [SLC-0111]	ineffective	ineffective	–	–	–	–	–	–	–	–	–	–	–
C#Cc1cccc(Nc2ncnc3cc(OCCOC)c(OCCOC)cc23)c1 [ERL, erlotinib]	displayed an antiproliferative effect	displayed an antiproliferative effect	3980	453	mild reduction of cell proliferation; also recorded: low efficacy	–	–	–	–	–	–	–	–
Cc1cn([C@H]2C[C@H](N=[N+]=[N-])[C@@H](CO)O2)c(=O)[nH]c1=O [AZT, azidothymidine, reference compound]	–	–	684	505	–	12.1	43.86	25.7	9.73	0.47	250	–	–
COCCOc1cc2ncnc(Nc3cccc(-c4cn(CCOCCOCCOCCNC(=S)Nc5cccc(S(N)(=O)=O)c5)nn4)c3)c2cc1OCCOC [compound 8a, 3-(3-(2-(2-(2-(2-(4-(3-((6,7-Bis(2-methoxyethoxy)quinazolin-4-yl)amino)phenyl)-1H-1,2,3-triazol-1-yl)ethoxy)ethoxy)ethoxy)ethyl)thioureido)benzenesulfonamide]	–	–	–	–	–	3170	636	1920	23.8	1.65	45800	72	44.0
